Screening data as filed in PubChem.
NS3 helicase inh – blocks Hepatitis C virus NS3 helicase unwinding; NS3 helicase DNA unwinding, Cy5 molecular beacon fluorescence; inhibition, % at 10.9 µM; 0.56% of 290,000 active; AID 1800;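 active = inhibition above the mean of all tested compounds plus 3 SD, set per campaign, cut at about 35% in these data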
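System: NS3 helicase fragment of HCV / Schedule: 1 h at 25 °C / Control set: DMSO alone as 0% and 110 µM thioflavine S as 100% / Reagent: Cy5/quencher beacon DNA duplex and ATP to start / Technique: Cy5 fluorescence / Replication: singlicate / Evaluation: % inhibition of end-to-start signal ratio versus controls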
core dimer inh – HCV core protein dimerization inhibition | TR-FRET GST/Flag-core106 dimerization, 1536-well | inhibition, % at 5 µM | 0.33% of 300,000 active;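 active = inhibition above the mean of all tested compounds plus 3 SD, set per screening campaign, cut at about 45% in these data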
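Assay system – GST-tagged and Flag-tagged HCV core protein residues 1-106 · Quantity – core106 proteins, GST 13.5 nM and Flag 17 nM · Benchmarks – unlabelled core106 and no-GST-core106 wells · Read-out basis – percent inhibition of core106 dimerization signal · Detection – time-resolved FRET, ex 340 nm, em 617 and 671 nm · Schedule – 4 h at 22.5 °C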
FID counter – displaces DNA intercalator in HCV helicase counter-screen; DNA fluorescent intercalator displacement, fluorescence; AID 1845; inhibition, % at 7.9 µM; 0.17% of 290,000 active; in the data active = inhibition above about 37%;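 also: higher means more ethidium bromide displaced from hairpin DNA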
pCIP destab – p/CIP protein destabilization. Q05BA5. F442A p/CIP-EGFP cells, EGFP fluorescence, 16 h. decrease of EGFP signal, % at 10 µM. 0.01% of 290,000 active. AID 1984;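 active = EGFP signal decrease of at least 30% at 10 µM or well 3 SD below plate mean, unless failing retest; inactive = the rest, including hits failing retest or dose response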
Target sequence (Q05BA5 1-1403): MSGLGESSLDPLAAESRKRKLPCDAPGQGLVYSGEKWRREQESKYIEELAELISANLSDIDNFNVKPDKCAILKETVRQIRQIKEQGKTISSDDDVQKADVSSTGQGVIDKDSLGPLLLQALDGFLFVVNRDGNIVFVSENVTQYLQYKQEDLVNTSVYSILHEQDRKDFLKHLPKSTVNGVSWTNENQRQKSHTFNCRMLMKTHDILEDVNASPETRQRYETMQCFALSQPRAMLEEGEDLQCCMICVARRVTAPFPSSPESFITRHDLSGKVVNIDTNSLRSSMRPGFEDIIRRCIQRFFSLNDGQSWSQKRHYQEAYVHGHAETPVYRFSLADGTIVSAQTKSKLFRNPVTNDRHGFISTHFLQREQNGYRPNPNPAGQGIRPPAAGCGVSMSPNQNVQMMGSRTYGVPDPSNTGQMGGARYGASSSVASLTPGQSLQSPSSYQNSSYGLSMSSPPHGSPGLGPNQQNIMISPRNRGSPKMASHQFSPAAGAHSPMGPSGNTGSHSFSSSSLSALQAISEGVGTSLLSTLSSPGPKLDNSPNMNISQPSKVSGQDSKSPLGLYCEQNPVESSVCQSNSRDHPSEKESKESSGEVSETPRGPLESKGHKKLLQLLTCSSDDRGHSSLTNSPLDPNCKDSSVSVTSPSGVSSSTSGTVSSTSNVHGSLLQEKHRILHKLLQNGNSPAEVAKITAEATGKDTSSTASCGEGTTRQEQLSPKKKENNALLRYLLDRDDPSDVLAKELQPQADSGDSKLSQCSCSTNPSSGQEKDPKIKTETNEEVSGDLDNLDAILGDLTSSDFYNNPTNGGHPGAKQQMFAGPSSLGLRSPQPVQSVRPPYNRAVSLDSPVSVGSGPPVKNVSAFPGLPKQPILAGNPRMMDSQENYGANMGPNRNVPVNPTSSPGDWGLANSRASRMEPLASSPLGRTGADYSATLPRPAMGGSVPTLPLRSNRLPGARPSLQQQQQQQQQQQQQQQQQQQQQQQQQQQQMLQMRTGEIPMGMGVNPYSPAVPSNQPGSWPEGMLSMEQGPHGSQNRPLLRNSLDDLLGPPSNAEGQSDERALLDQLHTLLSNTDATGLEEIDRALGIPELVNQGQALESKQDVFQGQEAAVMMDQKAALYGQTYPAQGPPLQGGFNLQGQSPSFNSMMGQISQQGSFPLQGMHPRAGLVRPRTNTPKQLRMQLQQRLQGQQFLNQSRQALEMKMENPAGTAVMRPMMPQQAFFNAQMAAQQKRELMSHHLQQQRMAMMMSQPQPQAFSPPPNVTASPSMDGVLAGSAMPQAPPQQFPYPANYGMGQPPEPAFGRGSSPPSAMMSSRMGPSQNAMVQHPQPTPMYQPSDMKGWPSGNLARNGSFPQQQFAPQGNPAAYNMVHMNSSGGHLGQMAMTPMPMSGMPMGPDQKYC
GPR7 antagonist – antagonists of human GPR7 (neuropeptides B/W receptor 1) | GPR7-expressing cells, fluorescence antagonist assay | AID 1861 | P48145 | inhibition, % at 4.4 µM | 1.1% of 290,000 active; in the data active = inhibition above about 16%, passing the limit was not always enough;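 also: cells stimulated with the agonist NPW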
Each line names hits and unclear results; the compound was inactive in the other large screens. The list is not random: actives were taken first. Their share in the collection is about 1.9%.

CCOc1ccc2c(c1)sc(N)[n+]2Cc1cc(C)cc2cccnc12	GPR7 antagonist 35
CCOC(=O)C1=C(C)N=c2s/c(=C/c3ccco3)c(=O)n2C1c1cccc(OC)c1 (configuration not stated)	core dimer inh 48.0
O=C(NCc1cccnc1)c1ccc(-c2cc(Cl)ccc2Cl)o1	none
NS(=O)(=O)c1ccc(CCNC(=O)CCCCCn2c(=S)[nH]c3ccc(Br)cc3c2=O)cc1	GPR7 antagonist 17
C#CCOCCOCCOCCNc1nc(N2CCN(C(=O)[C@H](Cc3ccc(O)cc3)n3cc([C@@H](N)C(C)CC)nn3)CC2)nc(N2CCN(C(=O)[C@H](CCCCN)n3cc([C@@H](N)CC(C)C)nn3)CC2)n1 (some centres not stated)	FID counter 43
Cc1ccc(S(=O)(=O)c2c(N)n(CCCN(C)C)c3nc4ccccc4nc23)cc1	none
Cc1cccc(C)c1NC(=O)CSc1nc(C)c(CC(=O)c2ccc(Br)cc2)c(C)c1C#N	core dimer inh 70
O=C(OCc1cc(=O)n2c(n1)sc1ccccc12)c1cccc(O)c1	core dimer inh 50.8
CCc1ccc(NC(=S)NCc2ccccc2)cc1	none
CN(C)C(CNS(=O)(=O)c1ccc2ccccc2c1)c1ccccc1 (configuration not stated)	none
CN(C)CC#Cc1cncc(C(=O)NNC(=O)Nc2ccc(Cl)cc2)c1	none
CN(CCOc1ccc(-c2ccn(S(=O)(=O)c3ccc(Cl)cc3)n2)cc1)c1ccccn1	GPR7 antagonist 18.7
CC1(C)Cc2c(C#N)c(N3CCN(C(=O)c4ccccc4)CC3)nc(-c3ccco3)c2CS1	core dimer inh 87.1
COc1ccc(NC(=O)C2CCC(=O)N2C(=O)OCc2ccccc2)cc1 (configuration not stated)	none
CSc1nc(NCCCN(C)C)c2c3c(sc2n1)CN(C)CC3	FID counter 42 (no result: core dimer inh)
Cc1ccc(SCC(=O)Nc2ccc(S(N)(=O)=O)cc2)cc1	none
CCCCc1cc(=O)oc2cc(C)cc(OC(C)C(=O)NCC3CCC(C(=O)O)CC3)c12 (configuration not stated)	none
O=C(O)CNC(=O)c1ccccc1Br	none
N#Cc1c(N2CCCC(O)C2)nc(N)c2c(N)nc3c(c12)CC(=O)N3C12CC3CC(CC(C3)C1)C2 (configuration not stated)	core dimer inh 52
CC(CCc1ccccc1)NC(=O)COC(=O)c1ccc([N+](=O)[O-])cc1 (configuration not stated)	none
O=C(CS(=O)(=O)c1ccccc1)NCc1ccccc1	none
Cc1nc(C)c(-c2ccn(S(=O)(=O)c3ccc(Cl)cc3)n2)o1	GPR7 antagonist 19.4
Cc1ccc(/C=C2/SC(=S)N(C3CCCCC3)C2=O)o1	core dimer inh 68
COc1ccc(-c2csc3nc(-c4ccc(C)cc4)oc(=O)c23)cc1OC	core dimer inh 50
Cc1ccc2nc3c(cc(C#N)c(=N)n3Cc3cccnc3)c(=O)n2c1	none
O=C(Cc1cccs1)NCCSc1c(-c2ccc(Cl)cc2)[nH]c2ccccc12	GPR7 antagonist 19.2
CCCCCCCn1c2c(c(=N)c3c1CCC3)CCCC2	GPR7 antagonist 62.2 (no result: core dimer inh)
CC(C)[C@H](NC(=O)c1ccco1)C(=O)OCc1cc(=O)n2c(n1)sc1ccccc12	none
Cc1ccc(N2C(=O)c3cccc4c(N)ccc(c34)C2=O)c2cccnc12	GPR7 antagonist 19
COc1ccc(OCC(=O)OC(C)CN2CCOCC2)cc1 (configuration not stated)	GPR7 antagonist 18.1
O=C(OCn1ncc(Br)c(Br)c1=O)c1ccc(F)cc1	GPR7 antagonist 24.9
COc1ccccc1C(=O)Nc1sc2c(c1C(=O)NCc1ccco1)CCCC2	core dimer inh 53
CCOc1ccc(C(=O)NC(C(=O)NCc2cccnc2)C(C)C)cc1 (configuration not stated)	none
O=C(Nc1cnn(Cc2ccc(F)cc2)c1)c1cc(-c2cccs2)on1	none
Cn1c(C(=O)c2ccncc2)cc2ccccc21	none
C(C#CCCCCCCCCC[n+]1ccccc1)#CCCCCCCCCC[n+]1ccccc1	FID counter 42.9
O=C(NCCc1ccccc1)c1ccccc1NC(=O)C1CCCO1 (configuration not stated)	GPR7 antagonist 19.7
CCN1CCN(CC(=O)Nc2ccccc2)C(=O)C1=O	GPR7 antagonist 15
O=C(Nc1cnn(Cc2ccc(F)cc2)c1)c1cnccn1	GPR7 antagonist 17
c1ccc(CN2CCC3(CC2)Nc2ccccc2S3)cc1	none
CCOC(=O)c1c(C)n(C)c2ccc(OC(=O)c3ccoc3)cc12	GPR7 antagonist 15.6
CC(=O)Nc1ccc(NC(=O)C2CC(=O)N(C(C)C)C2)cc1 (configuration not stated)	none
CCOC(=O)N1CCN(C(=O)C(=O)c2cn(CC(=O)N3CCCCCC3)c3ccccc23)CC1	none
OCCC1CN(Cc2ccccc2OC2CCCC2)CCN1Cc1ccsc1 (configuration not stated)	GPR7 antagonist 20.1
Cc1cc(C)c(C)c(OCCCCN2CCCCC2)c1	none
Cc1cccc(NC(=O)CCS(=O)(=O)c2ccc(Cl)cc2)c1	none
CCOc1ccc(S(=O)(=O)N2CCc3ccccc3C2)cc1	GPR7 antagonist 19.8
CC(=O)Nc1ccc(S(=O)(=O)NCC2CCC(C(=O)N3CCCCC3)CC2)cc1 (configuration not stated)	none
O=C(CNc1ccc2ccccc2c1)N/N=C/c1ccc(C(=O)O)cc1	none
COc1ccc(S(=O)(=O)n2nc(-c3ccc(Cl)cc3)cc2N)cc1OC	GPR7 antagonist 18.2
CCN1CCCC(OC(=O)c2cc(-c3ccc(C)cc3)nc3ccccc23)C1 (configuration not stated)	FID counter 38.5
